Screening data: PubChem BioAssay, several laboratories
The list is not random: actives were taken first. Their share in the collection is about 12%.
L major viab: Leishmania major promastigote growth inhibition, primary screen; hit rate 9% among 200,000; inhibition, % at 10 µM; Leishmania major promastigotes, resazurin fluorescence viability; in the data active means inhibition above about 50%;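 further: promastigotes grown with compound for 44 hours at 28 °C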
ABCB1 inh: ABCB1 efflux pump inhibitors, primary screen, cell-based, multiplex, flow cytometry, ABCG2 counter-screen | inhibition, % at 6.6 µM | CCRF-Adr cells, JC-1 efflux | hit rate 0.067% among 190,000 | ATP-dependent translocase ABCB1 (Homo sapiens), P08183; in the data active means inhibition above about 40%;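 further: higher value means more JC-1 retained so stronger ABCB1 efflux block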
RAM inhibit: inhibitors of the yeast RAM network, primary screen, dse1pr::URA3 reporter, 5-FOA selection. hit rate 1.8% among 190,000. inhibition, % at 50 µM. S. cerevisiae dse1pr::URA3 reporter, 5-FOA growth OD615, 2 d; analog-sensitive cbk1-as2 kinase mutant strain;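 active means inhibition above a set limit, 3 SD over mean compound inhibition, cut at about 8.4% in these data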;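 further: inhibition rescues growth on 5-FOA so higher OD means more RAM inhibition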
WT yeast gro inh: growth inhibition of WT strain, primary screen, mitochondrial fusion inhibitor project, WT and mutant strains, chemical genetic | mitochondrial fusion phenotypic screen | inhibition, % at 10 µM | hit rate 2.1% among 190,000; in the data active means inhibition above about 58%; tested in S. cerevisiae
ABCG2 block: ABCG2 efflux pump inhibitors, primary screen, multiplex with ABCB1, IgMXP3 cells, flow cytometry; Broad substrate specificity ATP-binding cassette transporter ABCG2 (Homo sapiens), Q9UNQ0; JC-1 efflux; inhibition, % at 6.6 µM; hit rate 0.1% among 190,000;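 active means inhibition above 80%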
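Test system: IgMXP3 (ABCG2) plus far-red-tagged CCRF-Adr (ABCB1) cells. Reagent: JC-1 dye as substrate. Timing: 10 min exposure at 25 °C with rotation, no wash. Measured by: flow cytometric JC-1 green MFI at 530 nm. Read-out: percent efflux inhibition, scaled nicardipine 100% to DMSO 0%. Control set: nicardipine and DMSO wells.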
Numbers stand for hits.

Results for CCCCNC(=O)C1CCN(C/C(C)=C/c2ccccc2)CC1 ?
L major viab: 91; ABCB1 inh: inactive; RAM inhibit: inactive; WT yeast gro inh: inactive; ABCG2 block: inactive

Results for Brc1ccc(-c2ccc(/C=N/Nc3nc4ccccc4[nH]3)o2)cc1 ?
L major viab: 80; ABCB1 inh: inactive; RAM inhibit: inactive; WT yeast gro inh: inactive; ABCG2 block: inactive

How did COc1ccc(CN(CC2CCCO2)C(=O)c2cc3sccc3n2C)c(OC)c1 (configuration not stated) do in these assays?
L major viab: inactive; ABCB1 inh: inactive; RAM inhibit: inactive; WT yeast gro inh: inactive; ABCG2 block: inactive

What do the screens show for `Cc1ccc(S(=O)(=O)c2cc3c(=O)n4ccccc4nc3n(Cc3ccco3)c2=N)cc1C`?
L major viab: 56; ABCB1 inh: inactive; RAM inhibit: inactive; WT yeast gro inh: inactive; ABCG2 block: inactive

How did COc1cc(/C=C(\C#N)C(=O)NCC2CCCO2)ccc1O (configuration not stated) do in these assays?
L major viab: inactive; ABCB1 inh: inactive; RAM inhibit: inactive; WT yeast gro inh: inactive; ABCG2 block: inactive

How did COC(=O)/N=C/c1c(NCc2ccccc2)nc2c(C)cccn2c1=O do in these assays?
L major viab: inactive; ABCB1 inh: inactive; RAM inhibit: inactive; WT yeast gro inh: inactive; ABCG2 block: inactive

How did CN(C)c1ccc(N=C/C=C2/N(C)c3ccccc3C2(C)C)cc1 do in these assays?
L major viab: 90.3; ABCB1 inh: inactive; RAM inhibit: inactive; WT yeast gro inh: inactive; ABCG2 block: inactive

How did COc1cccc(/C=C/C(=O)OCC(=O)NCc2ccc(Cl)cc2)c1 do in these assays?
L major viab: inactive; ABCB1 inh: inactive; RAM inhibit: inactive; WT yeast gro inh: inactive; ABCG2 block: inactive

Results for CCOC(=O)c1sc2nc(CSc3ccccc3)nc(NCCN(C)C)c2c1C ?
L major viab: 92.8; ABCB1 inh: inactive; RAM inhibit: inactive; WT yeast gro inh: inactive; ABCG2 block: inactive

What do the screens show for `COc1ccc(/C=C/C(=O)NC(=S)Nc2ccc(S(=O)(=O)Nc3ccc(OC)nn3)cc2)cc1`?
L major viab: inactive; ABCB1 inh: inactive; RAM inhibit: inactive; WT yeast gro inh: inactive; ABCG2 block: inactive

Results for CCOc1ccccc1N=c1oc2cc(O)ccc2cc1C(=O)NCC1CCCO1 (configuration not stated) ?
L major viab: inactive; ABCB1 inh: inactive; RAM inhibit: inactive; WT yeast gro inh: inactive; ABCG2 block: inactive

What do the screens show for `COc1cc(OC)nc(Oc2ccccc2C(=O)Oc2ccc(Cl)cc2)n1`?
L major viab: inactive; ABCB1 inh: inactive; RAM inhibit: inactive; WT yeast gro inh: 67.9; ABCG2 block: inactive

Results for CSc1n[nH]c(NCc2ccc(C)cc2)n1 ?
L major viab: inactive; ABCB1 inh: inactive; RAM inhibit: inactive; WT yeast gro inh: inactive; ABCG2 block: inactive

Results for COC(=O)C1=C(C)N=C2SC(C#N)=C(N)N2C1c1cc(OC)c(OC)c(OC)c1 (configuration not stated) ?
L major viab: inactive; ABCB1 inh: inactive; RAM inhibit: inactive; WT yeast gro inh: inactive; ABCG2 block: inactive

Results for COc1ccccc1NC(=O)COc1ccc(Br)cc1CNCCCN1CCOCC1 ?
L major viab: 77; ABCB1 inh: inactive; RAM inhibit: inactive; WT yeast gro inh: inactive; ABCG2 block: inactive

Results for COc1ccc(OC)c(NC(=O)CC2SC(=Nc3ccc(F)cc3)N(CCC3=CCCCC3)C2=O)c1 (configuration not stated) ?
L major viab: 54.8; ABCB1 inh: inactive; RAM inhibit: inactive; WT yeast gro inh: inactive; ABCG2 block: inactive

How did COc1ccc(O)c(C(=O)c2coc(=N)c(C(=O)Nc3ccc(SC(F)F)cc3)c2)c1 do in these assays?
L major viab: 83; ABCB1 inh: inactive; RAM inhibit: inactive; WT yeast gro inh: inactive; ABCG2 block: inactive

Results for Cc1[nH]n(C(N)=S)c(=O)c1N=Nc1ccc2ccccc2c1 ?
L major viab: inactive; ABCB1 inh: inactive; RAM inhibit: inactive; WT yeast gro inh: 66; ABCG2 block: inactive

What do the screens show for `Cc1ccc(S(=O)(=O)N(CC(=O)Nc2ccccc2C(=O)O)c2ccc(Cl)cc2)cc1`?
L major viab: inactive; ABCB1 inh: inactive; RAM inhibit: 8.5; WT yeast gro inh: inactive; ABCG2 block: inactive

How did CC1(C)CC2CC(C)(CN2S(=O)(=O)c2ccc(C(=O)Nc3ccc(S(=O)(=O)N4CCOCC4)cc3)cc2)C1 (configuration not stated) do in these assays?
L major viab: 99; ABCB1 inh: inactive; RAM inhibit: inactive; WT yeast gro inh: inactive; ABCG2 block: inactive

How did CCOc1c(Cl)cc(CNCc2ccccn2)cc1OC do in these assays?
L major viab: inactive; ABCB1 inh: inactive; RAM inhibit: inactive; WT yeast gro inh: inactive; ABCG2 block: inactive

Results for COc1ccc(C2CC23N=C(c2ccccc2)OC3=O)cc1 (configuration not stated) ?
L major viab: inactive; ABCB1 inh: inactive; RAM inhibit: inactive; WT yeast gro inh: inactive; ABCG2 block: inactive

Results for O=C(O)CCC(=O)Nc1nnc(C(F)(F)F)s1 ?
L major viab: inactive; ABCB1 inh: inactive; RAM inhibit: inactive; WT yeast gro inh: inactive; ABCG2 block: inactive

How did CCOC(=O)C1(Cc2ccccc2)CCN(Cc2cccc3nccnc23)CC1 do in these assays?
L major viab: inactive; ABCB1 inh: inactive; RAM inhibit: inactive; WT yeast gro inh: inactive; ABCG2 block: inactive

Results for Cc1ccc2nc(C)cc(C(=O)Nc3nccs3)c2c1 ?
L major viab: inactive; ABCB1 inh: inactive; RAM inhibit: inactive; WT yeast gro inh: inactive; ABCG2 block: inactive

Results for FC(F)(F)c1cccc(Cn2nnnc2-c2cc(Cl)cc(Cl)c2)c1 ?
L major viab: inactive; ABCB1 inh: inactive; RAM inhibit: inactive; WT yeast gro inh: inactive; ABCG2 block: inactive

How did N/C(=N\S(=O)(=O)c1ccccc1)c1ccc([N+](=O)[O-])cc1 do in these assays?
L major viab: inactive; ABCB1 inh: inactive; RAM inhibit: inactive; WT yeast gro inh: inactive; ABCG2 block: inactive

What do the screens show for `Cc1ccc(C(=O)c2ccc([N+](=O)[O-])cc2)cc1`?
L major viab: inactive; ABCB1 inh: inactive; RAM inhibit: inactive; WT yeast gro inh: inactive; ABCG2 block: inactive

Results for Cc1ccc(-c2nnc(N3CCN(C(=O)CSc4ncn[nH]4)CC3)c3ccccc23)cc1 ?
L major viab: inactive; ABCB1 inh: inactive; RAM inhibit: inactive; WT yeast gro inh: inactive; ABCG2 block: inactive

How did CCn1c(SCC(=O)N/N=C/c2ccc(OC)c(OC)c2)nc2ccccc21 do in these assays?
L major viab: 97; ABCB1 inh: inactive; RAM inhibit: inactive; WT yeast gro inh: inactive; ABCG2 block: inactive

Results for CCOC(=O)c1ccc(NC(=O)CSc2ccc(-c3ccncc3)nn2)cc1 ?
L major viab: 75; ABCB1 inh: inactive; RAM inhibit: inactive; WT yeast gro inh: inactive; ABCG2 block: inactive

What do the screens show for `COc1ccccc1CCNC(=O)CSc1ccc(-c2cccs2)nn1`?
L major viab: inactive; ABCB1 inh: inactive; RAM inhibit: inactive; WT yeast gro inh: inactive; ABCG2 block: inactive
